# From ChEMBL document CHEMBL3272327, “Hypocholesterolemic activity of 1,3-bis(substituted phenoxy)-2-propanones” (J Med Chem, 1976)
# How the values were obtained:
# Rattus norvegicus [1] = experiment: Effect on liver weight in rat at 1 mg/kg/day administered for 16 days measured 24 hrs after last drug dosage relative to total body weight (reference value: 4.22 +/- 0.29%); assay type: ADME, organism-based; conditions: in vivo
# Rattus norvegicus [2] = experiment: Effect on liver weight in rat at 10 mg/kg/day administered for 16 days measured 24 hrs after last drug dosage relative to total body weight (reference value: 4.22 to 4.54%); assay type: ADME, organism-based; conditions: in vivo
# Rattus norvegicus [3] = experiment: Effect on liver weight in rat at 50 mg/kg/day administered for 16 days measured 24 hrs after last drug dosage relative to total body weight (reference value: 4.22 +/- 0.29%); assay type: ADME, organism-based; conditions: in vivo
# Rattus norvegicus [4] = experiment: Effect on heart weight in rat at 5 mg/kg/day administered for 16 days measured 24 hrs after last drug dosage relative to total body weight (reference value: 0.37 +/- 0.04%); assay type: ADME, organism-based; conditions: in vivo
# Rattus norvegicus [5] = experiment: Effect on spleen weight in rat at 10 mg/kg/day administered for 16 days measured 24 hrs after last drug dosage relative to total body weight (reference value: 0.55 +/- 0.12%); assay type: ADME, organism-based; conditions: in vivo
# Rattus norvegicus [6] = experiment: Effect on brain weight in rat at 10 mg/kg/day administered for 16 days measured 24 hrs after last drug dosage relative to total body weight (reference value: 0.67 +/- 0.05%); assay type: ADME, organism-based; conditions: in vivo
# Rattus norvegicus [7] = experiment: Effect on vas deferens and epididymis weight in rat at 10 mg/kg/day administered for 16 days measured 24 hrs after last drug dosage relative to total body weight (reference value: 0.22 to 0.24%); assay type: ADME, organism-based; conditions: in vivo
# Rattus norvegicus [8] = experiment: Effect on vas deferens and epididymis weight in rat at 50 mg/kg/day administered for 16 days measured 24 hrs after last drug dosage relative to total body weight (reference value: 0.22 +/- 0.04%); assay type: ADME, organism-based; conditions: in vivo
# Rattus norvegicus [9] = experiment: Effect on testes weight in rat at 10 mg/kg/day administered for 16 days measured 24 hrs after last drug dosage relative to total body weight (reference value: 1.08 to 1.10%); assay type: ADME, organism-based, Testis; conditions: in vivo
# Rattus norvegicus [10] = experiment: Effect on vesicular gland weight in rat at 10 mg/kg/day administered for 16 days measured 24 hrs after last drug dosage relative to total body weight (reference value: 0.10 to 0.11%); assay type: ADME, organism-based; conditions: in vivo
# Rattus norvegicus [11] = experiment: Hypocholesterolemic activity in rat assessed as [14C]palmitic acid level in lung at 10 mg/kg/day administered for 1 week measured after 22 hrs on day 7 by scintillation counting analysis (reference value: 0.53 +/- 0.15%); assay type: functional
# In short: (§1)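 Male Sprague-Dawley rats on lab chow dosed orally once daily for 1 week at 10 mg/kg/day, suspended in 1% CMC, or given vehicle alone. On day 7, 5 μCi [1-14C]palmitic acid given orally. Killed after 22 hr; organs made into 10% water homogenates. Aliquots of 0.1 cc of homogenate, urine, blood or feces were digested and scintillation counted. Output is % of dose per tissue, N = 6.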
# Rattus norvegicus [12] = experiment: Hypocholesterolemic activity in rat assessed as [14C]palmitic acid level in brain at 10 mg/kg/day administered for 1 week measured after 22 hrs on day 7 by scintillation counting analysis (reference value: 0.07 +/- 0.04%); assay type: functional; in short: as §1
# Rattus norvegicus [13] = experiment: Hypocholesterolemic activity in rat assessed as [14C]palmitic acid level in stomach at 10 mg/kg/day administered for 1 week measured after 22 hrs on day 7 by scintillation counting analysis (reference value: 0.65 +/- 0.46%); assay type: functional; in short: as §1
# Rattus norvegicus [14] = experiment: Hypocholesterolemic activity in rat assessed as [14C]palmitic acid level in small intestine at 10 mg/kg/day administered for 1 week measured after 22 hrs on day 7 by scintillation counting analysis (reference value: 4.43 +/- 1.43%); assay type: functional; in short: as §1
# Rattus norvegicus [15] = experiment: Hypocholesterolemic activity in rat assessed as [14C]palmitic acid level in large intestine at 10 mg/kg/day administered for 1 week measured after 22 hrs on day 7 by scintillation counting analysis (reference value: 3.46 +/- 1.25%); assay type: functional; in short: as §1
# Rattus norvegicus [16] = experiment: Hypocholesterolemic activity in rat assessed as [14C]palmitic acid level in urine at 10 mg/kg/day administered for 1 week measured after 22 hrs on day 7 by scintillation counting analysis (reference value: 3.31 +/- 1.37%); assay type: functional; in short: as §1
# Rattus norvegicus [17] = experiment: Hypocholesterolemic activity in rat assessed as [14C]cholesterol level in kidney at 10 mg/kg/day administered for 1 week measured after 22 hrs on day 7 by scintillation counting analysis (reference value: 0.69 +/- 0.27%); assay type: functional
# In short: (§2)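 Male rats were dosed orally for 1 week (10 mg/kg/day) or with 1% CMC. On day 7 they received 5 μCi [4-14C]cholesterol orally and were killed after 22 hr. Organs were homogenized (10% in water); 0.1-cc aliquots of homogenate, urine, blood or feces were digested with Protosol. Samples were counted in toluene/Triton X-100 (2:1) scintillant with 0.4% PPO and 0.01% POPOP. Results are % of dose per tissue, N = 6.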
# Rattus norvegicus [18] = experiment: Hypocholesterolemic activity in rat assessed as [14C]cholesterol level in heart at 10 mg/kg/day administered for 1 week measured after 22 hrs on day 7 by scintillation counting analysis (reference value: 0.39 +/- 0.13%); assay type: functional; in short: as §2
# Rattus norvegicus [19] = experiment: Hypocholesterolemic activity in rat assessed as [14C]cholesterol level in testes at 10 mg/kg/day administered for 1 week measured after 22 hrs on day 7 by scintillation counting analysis (reference value: 0.24 +/- 0.17%); assay type: functional, Testis; in short: as §2
# Rattus norvegicus [20] = experiment: Effect on body weight in rat at 5 mg/kg/day administered for 16 days measured on day 7 (reference value: 173 +/- 12 gms); assay type: ADME, organism-based; conditions: in vivo, 384 h
# In short: (§3)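 Male Sprague-Dawley rats with chow and water ad libitum. Compound suspended in 1% CMC-water and given orally by intubation needle at 11:00 a.m., 1, 5, 10 or 50 mg/kg/day, for 16 days. Body weight (g) recorded on days 0, 7 and 16. N = 8.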
# Rattus norvegicus [21] = experiment: Effect on body weight in rat at 50 mg/kg/day administered for 16 days measured on day 16 (reference value: 233 +/- 16 gms); assay type: ADME, organism-based; conditions: in vivo, 384 h; in short: as §3
# Rattus norvegicus [22] = experiment: Hypocholesterolemic activity in Sprague-Dawley rat assessed as serum cholesterol level at 50 mg/kg/day, po administered via intubation measured on day 4 by Liebermann-Burchard reaction (reference value: 100 +/- 7%); assay type: functional
# Rattus norvegicus [23] = experiment: Hypocholesterolemic activity in Sprague-Dawley rat assessed as serum cholesterol level at 1 mg/kg/day, po administered via intubation measured on day 16 by Liebermann-Burchard reaction (reference value: 100 +/- 8%); assay type: functional
# Rattus norvegicus [24] = experiment: Hypocholesterolemic activity in Sprague-Dawley rat assessed as serum cholesterol level at 50 mg/kg/day, po administered via intubation measured on day 16 by Liebermann-Burchard reaction (reference value: 100 +/- 8%); assay type: functional
# Rattus norvegicus [25] = experiment: Effect on RNA content in rat liver at 10 mg/kg/day administered for 16 days (reference value: 100 +/- 8%); assay type: ADME, organism-based; conditions: in vivo, 384 h
# Rattus norvegicus [26] = experiment: Effect on glycogen content in rat liver at 10 mg/kg/day administered for 16 days (reference value: 100 +/- 24%); assay type: ADME, organism-based; conditions: in vivo, 384 h
# Rattus norvegicus [27] = experiment: Effect on lipid content in rat liver at 10 mg/kg/day administered for 16 days (reference value: 100 +/- 16%); assay type: ADME, organism-based; conditions: in vivo, 384 h
smiles,measurement,setting,value
Cc1ccc(OCC(=O)COc2ccc(C)cc2)cc1,Activity,Rattus norvegicus [1],4%
same,Activity,Rattus norvegicus [2],4.65%
same,Activity,Rattus norvegicus [3],4.57%
same,Activity,Rattus norvegicus [4],0.43%
same,Activity,Rattus norvegicus [5],0.6%
same,Activity,Rattus norvegicus [6],0.71%
same,Activity,Rattus norvegicus [7],0.24%
same,Activity,Rattus norvegicus [8],0.25%
same,Activity,Rattus norvegicus [9],1.13%
same,Activity,Rattus norvegicus [10],0.11%
same,Activity,Rattus norvegicus [11],0.5%
same,Activity,Rattus norvegicus [12],0.08%
same,Activity,Rattus norvegicus [13],0.48%
same,Activity,Rattus norvegicus [14],6.05%
same,Activity,Rattus norvegicus [15],9.91%
same,Activity,Rattus norvegicus [16],1.82%
same,Activity,Rattus norvegicus [17],1.29%
same,Activity,Rattus norvegicus [18],0.58%
same,Activity,Rattus norvegicus [19],0.33%
same,Activity,Rattus norvegicus [20],168 g
same,Activity,Rattus norvegicus [21],232 g
same,Activity,Rattus norvegicus [22],86%
same,Activity,Rattus norvegicus [23],46%
same,Activity,Rattus norvegicus [24],44%
same,Activity,Rattus norvegicus [25],104%
same,Activity,Rattus norvegicus [26],118%
same,Activity,Rattus norvegicus [27],88%
